Source: ChEMBL document CHEMBL3045731, “Facile synthesis and herbicidal evaluation of 4H-3,1-benzoxazin-4-ones and 3H-quinazolin-4-ones with 2-phenoxymethyl substituents” (Molecules, 2012)

Columns and labels:
Brassica napus [1] = test: Herbicidal activity against Brassica napus (oilseed rape) assessed as inhibition of root growth at 10 mg/L after 5 days by petri dish culture method relative to control; type: functional; conditions: 120 h, read-out: GI
Method in brief: (§1)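 Test solutions were made in DMF, emulsified with Tween 80, and diluted with water, then added to Petri dishes lined with two filter papers. Twenty rape and twenty barnyard grass seeds were incubated 5 days at 23 ± 1 °C, 60 ± 5% humidity, 10 Klux, 12 h/day light. Mean length of 10 roots and 10 stems gave percent inhibition versus distilled-water controls.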

Brassica napus [2] = test: Herbicidal activity against Brassica napus (oilseed rape) assessed as inhibition of root growth at 1 mg/L after 5 days by petri dish culture method relative to control; type: functional; conditions: 120 h, read-out: GI; method in brief: as §1
Brassica napus [3] = test: Herbicidal activity against Brassica napus (oilseed rape) assessed as inhibition of stalk growth at 1 mg/L after 5 days by petri dish culture method relative to control; type: functional; conditions: 120 h, read-out: GI; method in brief: as §1
Brassica napus [4] = test: Herbicidal activity against Brassica napus (oilseed rape) assessed as inhibition of stalk growth at 10 mg/L after 5 days by petri dish culture method relative to control; type: functional; conditions: 120 h, read-out: GI; method in brief: as §1
Echinochloa crus-galli [5] = test: Herbicidal activity against Echinochloa crus-galli (barnyard grass) assessed as inhibition of root growth at 10 mg/L after 5 days by petri dish culture method relative to control; type: functional; conditions: 120 h, read-out: GI; method in brief: as §1
Brassica napus [6] = test: Herbicidal activity against Brassica napus (oilseed rape) assessed as inhibition of root elongation after 5 days by petri dish culture method; type: functional, organism-based
Echinochloa crus-galli [7] = test: Herbicidal activity against Echinochloa crus-galli (barnyard grass) assessed as inhibition of root growth at 1 mg/L after 5 days by petri dish culture method relative to control; type: functional; conditions: 120 h, read-out: GI; method in brief: as §1
Echinochloa crus-galli [8] = test: Herbicidal activity against Echinochloa crus-galli (barnyard grass) assessed as inhibition of stalk growth at 1 mg/L after 5 days by petri dish culture method relative to control; type: functional; conditions: 120 h, read-out: GI; method in brief: as §1
Echinochloa crus-galli [9] = test: Herbicidal activity against Echinochloa crus-galli (barnyard grass) assessed as inhibition of stalk growth at 10 mg/L after 5 days by petri dish culture method relative to control; type: functional; conditions: 120 h, read-out: GI; method in brief: as §1

Compound: COc1ccc(Cl)cc1Cl
- inhibition of growth at 10 µg/mL (Brassica napus [1]): 100%
- inhibition of growth at 1 µg/mL (Brassica napus [2]): 91%
- inhibition of growth at 1 µg/mL (Brassica napus [3]): 89.1%
- inhibition of growth at 10 µg/mL (Brassica napus [4]): 93.6%
- inhibition of growth at 10 µg/mL (Echinochloa crus-galli [5]): 99.1%
- IC50 (Brassica napus [6]): 6.06 µmol
- inhibition of growth at 1 µg/mL (Echinochloa crus-galli [7]): 67.3%
- inhibition of growth at 1 µg/mL (Echinochloa crus-galli [8]): 45.5%
- inhibition of growth at 10 µg/mL (Echinochloa crus-galli [9]): 76.2%

Compound: Nn1c(COc2ccc(Cl)cc2Cl)nc2ccccc2c1=O
- IC50 (Brassica napus [6]): 224.37 µmol

Compound: Nn1c(COc2ccc(Cl)cc2Cl)nc2c(Cl)cccc2c1=O
- inhibition of growth at 10 µg/mL (Brassica napus [1]): 98.2%
- inhibition of growth at 1 µg/mL (Brassica napus [2]): 93.6%
- inhibition of growth at 1 µg/mL (Brassica napus [3]): 92.3%
- inhibition of growth at 10 µg/mL (Brassica napus [4]): 95.7%
- inhibition of growth at 10 µg/mL (Echinochloa crus-galli [5]): 68.5%
- IC50 (Brassica napus [6]): 27.23 µmol
- inhibition of growth at 1 µg/mL (Echinochloa crus-galli [7]): 24.3%
- inhibition of growth at 1 µg/mL (Echinochloa crus-galli [8]): -7.2%
- inhibition of growth at 10 µg/mL (Echinochloa crus-galli [9]): 38.1%

Compound: COc1cc2nc(COc3ccc(Cl)cc3Cl)n(N)c(=O)c2cc1OC
- IC50 (Brassica napus [6]): 167.59 µmol

Compound: Cn1c(COc2ccc(Cl)cc2)nc2cccc(Cl)c2c1=O
- IC50 (Brassica napus [6]): 201.13 µmol

Compound: Cn1c(COc2ccc(Cl)cc2Cl)nc2c(Cl)cccc2c1=O
- inhibition of growth at 10 µg/mL (Brassica napus [1]): 44.5%
- inhibition of growth at 1 µg/mL (Brassica napus [2]): 32.3%
- inhibition of growth at 1 µg/mL (Brassica napus [3]): -8.8%
- inhibition of growth at 10 µg/mL (Brassica napus [4]): -2.4%
- inhibition of growth at 10 µg/mL (Echinochloa crus-galli [5]): 34.6%
- inhibition of growth at 1 µg/mL (Echinochloa crus-galli [7]): 12.3%
- inhibition of growth at 1 µg/mL (Echinochloa crus-galli [8]): 1.4%
- inhibition of growth at 10 µg/mL (Echinochloa crus-galli [9]): 0%

Compound: O=c1oc(COc2ccc(Cl)cc2)nc2ccccc12
- IC50 (Brassica napus [6]): 30.37 µmol

Compound: O=c1oc(COc2ccc(Cl)cc2)nc2cccc(Cl)c12
- IC50 (Brassica napus [6]): 138.24 µmol

Compound: O=c1oc(COc2ccc(Cl)cc2)nc2ccc(Cl)cc12
- IC50 (Brassica napus [6]): 22.32 µmol

Compound: COc1cc2nc(COc3ccc(Cl)cc3)oc(=O)c2cc1OC
- IC50 (Brassica napus [6]): 80.14 µmol

Compound: O=c1oc(COc2ccc(Cl)cc2Cl)nc2ccccc12
- IC50 (Brassica napus [6]): 10.34 µmol

Compound: O=c1oc(COc2ccc(Cl)cc2Cl)nc2cccc(Cl)c12
- IC50 (Brassica napus [6]): 43.54 µmol

Compound: O=c1oc(COc2ccc(Cl)cc2Cl)nc2ccc(Cl)cc12
- IC50 (Brassica napus [6]): 10.73 µmol

Compound: O=c1oc(COc2ccc(Cl)cc2Cl)nc2cc(Cl)ccc12
- IC50 (Brassica napus [6]): 11.05 µmol

Compound: COc1cc2nc(COc3ccc(Cl)cc3Cl)oc(=O)c2cc1OC
- IC50 (Brassica napus [6]): 142.22 µmol
